Test results published in ChEMBL document CHEMBL1932981, “Synthesis of novel 2, 5-dihydrofuran derivatives and evaluation of their anticancer activity” (Eur J Med Chem, 2012).

tested on: SW480; test: Cytotoxicity against human SW480 cells after 24 hrs by MTT assay; assay type: functional, cell-based; settings: SW480, 24 h; call rule not given here
Summary of the method: (§1)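 Cell lines from the Navy Medical College, seeded at 8000 cells/well in 96-well plates. Compounds dissolved in DMSO (stock 10 g/L) and freshly diluted in medium. Dilutions were added in duplicate 24 h after seeding, with incubation continued at 37 °C. Viability read by MTT. IC50 taken as the concentration giving 50% growth inhibition, determined following NCCLS recommendations.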

`C=CC1=C(C(=O)Nc2ccccc2)C(c2ccc(Cl)c(Cl)c2)OC1` (stereo not drawn) and `C=CC1=C(C(=O)NCc2ccccc2)C(c2ccc(Cl)c(Cl)c2)OC1` (stereo not drawn) cannot be ordered by IC50: greater than 100 µM for the first, greater than 100 µM for the second.

Going from `C=CC1=C(C(=O)O)C(c2ccc(OC)c(OC)c2)OC1` (stereo not drawn) to `C=CC1=C(C(=O)Nc2ccccc2)C(c2ccc(OC)c(OC)c2)OC1` (stereo not drawn), the IC50 falls from greater than 100 µM to 45.1 µM.

`C=CC1=C(C(=O)Nc2ccccc2OC)C(c2ccc(OC)cc2)OC1` (stereo not drawn) and `C=CC1=C(C(=O)Nc2cccc(C)c2)C(c2ccc(OC)cc2)OC1` (stereo not drawn) cannot be ordered by IC50: greater than 100 µM for the first, greater than 100 µM for the second.

Compared with `C=CC1=C(C(=O)NC2CCCCC2)C(c2ccc(F)cc2)OC1` (stereo not drawn), `C=CC1=C(C(=O)NC2CCCCC2)C(c2ccc(OC)c(OC)c2)OC1` (stereo not drawn) is lower in IC50: greater than 100 µM for the first, 19.1 µM for the second.

First: C=CC1=C(C(=O)N2CCN(c3cccc(OC)c3)CC2)C(c2ccc(OC)cc2)OC1 (stereo not drawn)
Second: C=CC1=C(C(=O)N2CCN(c3cccc(C)c3C)CC2)C(c2ccc(OC)cc2)OC1 (stereo not drawn)
The IC50 of the first is 1.8-fold lower: 25 µM for the first, 44.1 µM for the second.

`C=CC1=C(C(=O)NCCCCC)C(c2ccc(F)cc2)OC1` (stereo not drawn) and `C=CC1=C(C(=O)NCCC)C(c2ccc(F)cc2)OC1` (stereo not drawn) cannot be ordered by IC50: greater than 100 µM for the first, greater than 100 µM for the second.

Going from `C=CC1=C(C(=O)NCC(C)C)C(c2ccc(OC)cc2)OC1` (stereo not drawn) to `C=CC1=C(C(=O)NCc2ccc(OC)c(OC)c2)C(c2ccc(OC)cc2)OC1` (stereo not drawn), the IC50 falls from greater than 100 µM to 13.5 µM.

`C=CC1=C(C(=O)Nc2ccc(OCC)cc2)C(c2ccc(F)cc2)OC1` (stereo not drawn) and `C=CC1=C(C(=O)NCCc2ccc(F)cc2)C(c2ccc(OC)cc2)OC1` (stereo not drawn) cannot be ordered by IC50: greater than 100 µM for the first, greater than 100 µM for the second.

`C=CC1=C(C(=O)NCc2ccc(OC)c(OC)c2)C(c2ccc(F)cc2)OC1` (stereo not drawn) and `C=CC1=C(C(=O)NCc2ccc(Cl)cc2)C(c2ccc(OC)c(OC)c2)OC1` (stereo not drawn) cannot be ordered by IC50: greater than 100 µM for the first, greater than 100 µM for the second.

`C=CC1=C(C(=O)NCCC)C(c2ccc(Cl)c(Cl)c2)OC1` (stereo not drawn) and `C=CC1=C(C(=O)NC(C)(C)C)C(c2ccc(Cl)c(Cl)c2)OC1` (stereo not drawn) cannot be ordered by IC50: greater than 100 µM for the first, greater than 100 µM for the second.

Compared with `C=CC1=C(C(=O)NCc2ccc(C)cc2)C(c2ccc(OC)c(OC)c2)OC1` (stereo not drawn), `C=CC1=C(C(=O)NCCc2ccc(F)cc2)C(c2ccc(F)cc2)OC1` (stereo not drawn) is lower in IC50: greater than 100 µM for the first, 36 µM for the second.

tested on: A549; test: Cytotoxicity against human A549 cells after 24 hrs by MTT assay; assay type: functional, cell-based; settings: Homo sapiens, A549, 24 h; read-out: IC50; summary of the method: as §1

`C=CC1=C(C(=O)Nc2ccccc2)C(c2ccc(Cl)c(Cl)c2)OC1` (stereo not drawn) and `C=CC1=C(C(=O)NCc2ccccc2)C(c2ccc(Cl)c(Cl)c2)OC1` (stereo not drawn) cannot be ordered by IC50: greater than 100 µM for the first, greater than 100 µM for the second.

`C=CC1=C(C(=O)O)C(c2ccc(OC)c(OC)c2)OC1` (stereo not drawn) and `C=CC1=C(C(=O)Nc2ccccc2)C(c2ccc(OC)c(OC)c2)OC1` (stereo not drawn) cannot be ordered by IC50: greater than 100 µM for the first, greater than 100 µM for the second.

`C=CC1=C(C(=O)Nc2ccccc2OC)C(c2ccc(OC)cc2)OC1` (stereo not drawn) and `C=CC1=C(C(=O)Nc2cccc(C)c2)C(c2ccc(OC)cc2)OC1` (stereo not drawn) cannot be ordered by IC50: greater than 100 µM for the first, greater than 100 µM for the second.

`C=CC1=C(C(=O)NC2CCCCC2)C(c2ccc(F)cc2)OC1` (stereo not drawn) and `C=CC1=C(C(=O)NC2CCCCC2)C(c2ccc(OC)c(OC)c2)OC1` (stereo not drawn) cannot be ordered by IC50: greater than 100 µM for the first, greater than 100 µM for the second.

First: C=CC1=C(C(=O)N2CCN(c3cccc(OC)c3)CC2)C(c2ccc(OC)cc2)OC1 (stereo not drawn)
Second: C=CC1=C(C(=O)N2CCN(c3cccc(C)c3C)CC2)C(c2ccc(OC)cc2)OC1 (stereo not drawn)
The IC50 of the first is 2-fold higher: 20.7 µM for the first, 10.3 µM for the second. The second is the more potent here.

`C=CC1=C(C(=O)NCCCCC)C(c2ccc(F)cc2)OC1` (stereo not drawn) and `C=CC1=C(C(=O)NCCC)C(c2ccc(F)cc2)OC1` (stereo not drawn) cannot be ordered by IC50: greater than 100 µM for the first, greater than 100 µM for the second.

`C=CC1=C(C(=O)NCC(C)C)C(c2ccc(OC)cc2)OC1` (stereo not drawn) and `C=CC1=C(C(=O)NCc2ccc(OC)c(OC)c2)C(c2ccc(OC)cc2)OC1` (stereo not drawn) cannot be ordered by IC50: greater than 100 µM for the first, greater than 100 µM for the second.

`C=CC1=C(C(=O)NCc2ccc(OC)c(OC)c2)C(c2ccc(F)cc2)OC1` (stereo not drawn) and `C=CC1=C(C(=O)NCc2ccc(Cl)cc2)C(c2ccc(OC)c(OC)c2)OC1` (stereo not drawn) cannot be ordered by IC50: greater than 100 µM for the first, greater than 100 µM for the second.

`C=CC1=C(C(=O)NCCC)C(c2ccc(Cl)c(Cl)c2)OC1` (stereo not drawn) and `C=CC1=C(C(=O)NC(C)(C)C)C(c2ccc(Cl)c(Cl)c2)OC1` (stereo not drawn) cannot be ordered by IC50: greater than 100 µM for the first, greater than 100 µM for the second.

`C=CC1=C(C(=O)NCc2ccc(C)cc2)C(c2ccc(OC)c(OC)c2)OC1` (stereo not drawn) and `C=CC1=C(C(=O)NCCc2ccc(F)cc2)C(c2ccc(OC)cc2)OC1` (stereo not drawn) cannot be ordered by IC50: greater than 100 µM for the first, greater than 100 µM for the second.

`C=CC1=C(C(=O)NCCc2ccc(F)cc2)C(c2ccc(F)cc2)OC1` (stereo not drawn) showed an IC50 greater than 100 µM.

same assay, conditions: a549

For `C=CC1=C(C(=O)Nc2ccc(OCC)cc2)C(c2ccc(F)cc2)OC1` (stereo not drawn), the IC50 was “Not Active”.

tested on: HeLa; test: Cytotoxicity against human HeLa cells after 24 hrs by MTT assay; assay type: functional, cell-based; settings: Homo sapiens, HeLa, 24 h; read-out: IC50; summary of the method: as §1

`C=CC1=C(C(=O)Nc2ccccc2)C(c2ccc(Cl)c(Cl)c2)OC1` (stereo not drawn) and `C=CC1=C(C(=O)NCc2ccccc2)C(c2ccc(Cl)c(Cl)c2)OC1` (stereo not drawn) cannot be ordered by IC50: greater than 100 µM for the first, greater than 100 µM for the second.

First: C=CC1=C(C(=O)O)C(c2ccc(OC)c(OC)c2)OC1 (stereo not drawn)
Second: C=CC1=C(C(=O)Nc2ccccc2)C(c2ccc(OC)c(OC)c2)OC1 (stereo not drawn)
The IC50 of the first is 3.6-fold higher: 18 µM for the first, 5.03 µM for the second. The second is the more potent here.

`C=CC1=C(C(=O)Nc2ccccc2OC)C(c2ccc(OC)cc2)OC1` (stereo not drawn) and `C=CC1=C(C(=O)Nc2cccc(C)c2)C(c2ccc(OC)cc2)OC1` (stereo not drawn) cannot be ordered by IC50: greater than 100 µM for the first, greater than 100 µM for the second.

Going from `C=CC1=C(C(=O)NC2CCCCC2)C(c2ccc(F)cc2)OC1` (stereo not drawn) to `C=CC1=C(C(=O)NC2CCCCC2)C(c2ccc(OC)c(OC)c2)OC1` (stereo not drawn), the IC50 falls from greater than 100 µM to 5.54 µM.

Going from `C=CC1=C(C(=O)N2CCN(c3cccc(OC)c3)CC2)C(c2ccc(OC)cc2)OC1` (stereo not drawn) to `C=CC1=C(C(=O)N2CCN(c3cccc(C)c3C)CC2)C(c2ccc(OC)cc2)OC1` (stereo not drawn), the IC50 rises from 15.3 µM to greater than 100 µM. The first is the more potent here.

`C=CC1=C(C(=O)NCCCCC)C(c2ccc(F)cc2)OC1` (stereo not drawn) and `C=CC1=C(C(=O)NCCC)C(c2ccc(F)cc2)OC1` (stereo not drawn) cannot be ordered by IC50: greater than 100 µM for the first, greater than 100 µM for the second.

`C=CC1=C(C(=O)NCC(C)C)C(c2ccc(OC)cc2)OC1` (stereo not drawn) and `C=CC1=C(C(=O)NCc2ccc(OC)c(OC)c2)C(c2ccc(OC)cc2)OC1` (stereo not drawn) cannot be ordered by IC50: greater than 100 µM for the first, greater than 100 µM for the second.

`C=CC1=C(C(=O)Nc2ccc(OCC)cc2)C(c2ccc(F)cc2)OC1` (stereo not drawn) and `C=CC1=C(C(=O)NCCc2ccc(F)cc2)C(c2ccc(OC)cc2)OC1` (stereo not drawn) cannot be ordered by IC50: greater than 100 µM for the first, greater than 100 µM for the second.

`C=CC1=C(C(=O)NCc2ccc(OC)c(OC)c2)C(c2ccc(F)cc2)OC1` (stereo not drawn) and `C=CC1=C(C(=O)NCc2ccc(Cl)cc2)C(c2ccc(OC)c(OC)c2)OC1` (stereo not drawn) cannot be ordered by IC50: greater than 100 µM for the first, greater than 100 µM for the second.

`C=CC1=C(C(=O)NCCC)C(c2ccc(Cl)c(Cl)c2)OC1` (stereo not drawn) and `C=CC1=C(C(=O)NC(C)(C)C)C(c2ccc(Cl)c(Cl)c2)OC1` (stereo not drawn) cannot be ordered by IC50: greater than 100 µM for the first, greater than 100 µM for the second.

`C=CC1=C(C(=O)NCc2ccc(C)cc2)C(c2ccc(OC)c(OC)c2)OC1` (stereo not drawn) and `C=CC1=C(C(=O)NCCc2ccc(F)cc2)C(c2ccc(F)cc2)OC1` (stereo not drawn) cannot be ordered by IC50: greater than 100 µM for the first, greater than 100 µM for the second.

tested on: not listed separately; test: Cytotoxicity against human QGY7701 cells after 24 hrs by MTT assay; assay type: functional, cell-based; settings: QGY7701, 24 h; summary of the method: as §1

`C=CC1=C(C(=O)Nc2ccccc2)C(c2ccc(Cl)c(Cl)c2)OC1` (stereo not drawn) and `C=CC1=C(C(=O)NCc2ccccc2)C(c2ccc(Cl)c(Cl)c2)OC1` (stereo not drawn) cannot be ordered by IC50: greater than 100 µM for the first, greater than 100 µM for the second.

`C=CC1=C(C(=O)O)C(c2ccc(OC)c(OC)c2)OC1` (stereo not drawn) and `C=CC1=C(C(=O)Nc2ccccc2)C(c2ccc(OC)c(OC)c2)OC1` (stereo not drawn) cannot be ordered by IC50: greater than 100 µM for the first, greater than 100 µM for the second.

`C=CC1=C(C(=O)Nc2ccccc2OC)C(c2ccc(OC)cc2)OC1` (stereo not drawn) and `C=CC1=C(C(=O)Nc2cccc(C)c2)C(c2ccc(OC)cc2)OC1` (stereo not drawn) cannot be ordered by IC50: greater than 100 µM for the first, greater than 100 µM for the second.

First: C=CC1=C(C(=O)NC2CCCCC2)C(c2ccc(F)cc2)OC1 (stereo not drawn)
Second: C=CC1=C(C(=O)NC2CCCCC2)C(c2ccc(OC)c(OC)c2)OC1 (stereo not drawn)
The IC50 of the first is 5.4-fold higher: 40.5 µM for the first, 7.49 µM for the second. The second is the more potent here.

First: C=CC1=C(C(=O)N2CCN(c3cccc(OC)c3)CC2)C(c2ccc(OC)cc2)OC1 (stereo not drawn)
Second: C=CC1=C(C(=O)N2CCN(c3cccc(C)c3C)CC2)C(c2ccc(OC)cc2)OC1 (stereo not drawn)
The IC50 of the first is lower: 17.9 µM for the first, greater than 100 µM for the second. The first is the more potent here.

`C=CC1=C(C(=O)NCCCCC)C(c2ccc(F)cc2)OC1` (stereo not drawn) and `C=CC1=C(C(=O)NCCC)C(c2ccc(F)cc2)OC1` (stereo not drawn) cannot be ordered by IC50: greater than 100 µM for the first, greater than 100 µM for the second.

`C=CC1=C(C(=O)NCC(C)C)C(c2ccc(OC)cc2)OC1` (stereo not drawn) and `C=CC1=C(C(=O)NCc2ccc(OC)c(OC)c2)C(c2ccc(OC)cc2)OC1` (stereo not drawn) cannot be ordered by IC50: greater than 100 µM for the first, greater than 100 µM for the second.

Going from `C=CC1=C(C(=O)Nc2ccc(OCC)cc2)C(c2ccc(F)cc2)OC1` (stereo not drawn) to `C=CC1=C(C(=O)NCCc2ccc(F)cc2)C(c2ccc(OC)cc2)OC1` (stereo not drawn), the IC50 rises from 61.6 µM to greater than 100 µM. The first is the more potent here.

Going from `C=CC1=C(C(=O)NCc2ccc(OC)c(OC)c2)C(c2ccc(F)cc2)OC1` (stereo not drawn) to `C=CC1=C(C(=O)NCc2ccc(Cl)cc2)C(c2ccc(OC)c(OC)c2)OC1` (stereo not drawn), the IC50 rises from 87.3 µM to greater than 100 µM.

Compared with `C=CC1=C(C(=O)NCCC)C(c2ccc(Cl)c(Cl)c2)OC1` (stereo not drawn), `C=CC1=C(C(=O)NC(C)(C)C)C(c2ccc(Cl)c(Cl)c2)OC1` (stereo not drawn) is higher in IC50: 31.3 µM for the first, greater than 100 µM for the second. The first is the more potent here.

Going from `C=CC1=C(C(=O)NCc2ccc(C)cc2)C(c2ccc(OC)c(OC)c2)OC1` (stereo not drawn) to `C=CC1=C(C(=O)NCCc2ccc(F)cc2)C(c2ccc(F)cc2)OC1` (stereo not drawn), the IC50 falls from 69.1 µM to 29.7 µM (2.3-fold).
